According to ChEMBL document CHEMBL1122803, “Folate antagonists. 22. Antimalarial and antibacterial effects of 2,4-diamino-6-quinazolinesulfonamides” (1984):

System: Plasmodium berghei
Assay: Antimalarial activity as survivor numbers at day 60 for drug-sensitive Plasmodium berghei infected mice (Mus musculus) after 72 hr
Type: functional
Summary of the method: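 Normal drug-sensitive P. berghei infection in mice. A single subcutaneous dose was given 72 h postinfection, dissolved or suspended in sesame or peanut oil. Groups were five animals (ten where indicated). Mice alive at 60 days postinfection were counted as "cured", without subinoculation confirmation. Toxic deaths on days 2–5 were recorded separately.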

With Nc1nc(N)c2cc(S(=O)(=O)c3ccc4ccccc4c3)ccc2n1 the survivors at day 60 was 5.
